Reference: ChEMBL document CHEMBL5120949, “Optimization of Covalent MKK7 Inhibitors via Crude Nanomole-Scale Libraries” (J Med Chem, 2022)
Values after ≈ are worked out from the molar mass of the structure shown.

Assays:
[1] = biological target: T1, Dual specificity mitogen-activated protein kinase kinase 7 (Homo sapiens) (UniProt O14733); assay: Binding affinity to N-terminal 6XHis-tagged recombinant MKK7 (117 to 423 residues) (unknown origin) assessed as protein labelling at 2 uM measured for 10 mins by LC/MS analysis relative to control
T1 sequence (whole entry): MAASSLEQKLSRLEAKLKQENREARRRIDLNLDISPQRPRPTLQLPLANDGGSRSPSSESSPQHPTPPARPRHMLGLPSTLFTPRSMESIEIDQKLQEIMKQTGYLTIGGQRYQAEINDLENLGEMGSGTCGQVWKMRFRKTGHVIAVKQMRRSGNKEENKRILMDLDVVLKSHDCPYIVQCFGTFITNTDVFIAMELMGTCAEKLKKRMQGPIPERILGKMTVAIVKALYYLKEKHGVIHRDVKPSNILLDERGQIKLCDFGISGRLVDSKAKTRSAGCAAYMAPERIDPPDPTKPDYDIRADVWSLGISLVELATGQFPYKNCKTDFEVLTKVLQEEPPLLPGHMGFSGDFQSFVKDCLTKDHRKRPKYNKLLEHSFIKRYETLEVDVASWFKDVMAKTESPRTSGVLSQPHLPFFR

[2] = biological target: T1, Dual specificity mitogen-activated protein kinase kinase 7 (Homo sapiens); assay: Inhibition of N-terminal 6XHis-tagged recombinant MKK7 (117 to 423 residues) in human U2OS cells assessed as reduction in JNK phosphorylation level at 13.8 uM incubated for 2 hrs by ICW detection method relative to control; assay type: cell-based
Method in brief: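 U2OS cells plated on fibronectin-coated 384-well plates, 24 h. Crude CuAAC reaction mixtures diluted in PBS and given to cells at 13.89 μM final for 2 h. 0.2 M sorbitol added 40 min before fixation. Cells fixed, permeabilized and immunostained for phospho-JNK T183/Y185. The 800 nm signal was normalized to CellTag700 and compared with control wells.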

[3] = Stability of the compound in human plasma assessed as parent compound remaining; assay type: ADME, cell-free
[4] = Kinetic solubility of compound
[5] = Metabolic stability in human liver microsomes assessed as intrinsic clearance measured after 60 mins
[6] = Apparent permeability across apical to basolateral side in human Caco2 cells; settings: Caco-2
[7] = biological target: T2, Dual specificity mitogen-activated protein kinase kinase 7 (Homo sapiens, UniProt O14733); assay: Inhibition of N-terminal 6XHis-tagged recombinant MKK7 (117 to 423 residues) in human U2OS assessed as reduction in c-Jun phosphorylation level incubated for 80 mins by Western blot analysis; assay type: cell-based
T2 sequence (O14733 whole entry): T1 sequence (whole entry)
Method in brief: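 U2OS cells in six-well plates, media changed, then exposed to compound in 0.1% DMSO for 80 min. Sorbitol added to 0.2 M for 40 min. Lysates (35 μg protein) run on western blot against p-c-Jun (Ser63), with GAPDH as loading control. Bands quantified and EC50 taken from a sigmoidal dose–response fit with top fixed at 1 and bottom at 0.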

| Activity [1] | inhibition [2] | Structure (SMILES) | other results |
| --- | --- | --- | --- |
| > 70% | – | C=CC(=O)Nc1cc(C(=O)NCc2cn(C3CCC3)nn2)cc(-c2n[nH]c3ccccc23)c1 | – |
| > 70% | 65% | C=CC(=O)N1CCC[C@@H](n2nc(-c3cn(CC(F)(F)c4ccc(Cl)cc4)nn3)c3c(N)ncnc32)C1 | – |
| 2% | – | C#CCNC(=O)c1cc(NC(=O)C=C)cc(-c2n[nH]c3ccccc23)c1 | – |
| – | 65% | C=CC(=O)N1CCC[C@@H](n2nc(-c3cn(-c4ccc(C(C)=O)cc4)nn3)c3c(N)ncnc32)C1 | Stability [3]: 70%; solubility kinetic [4]: 8 µM (≈ 3.66 µg/mL); microsomal CLint at 1 h [5]: 154 µL/min/mg; Papp A→B [6]: 20 ×10⁻⁶ cm/s |
| > 70% | – | C=CC(=O)Nc1cc(C(=O)NCc2cn(-c3ccccc3C)nn2)cc(-c2n[nH]c3ccccc23)c1 | EC50 [7]: < 3 µM |
| > 70% | 65% | C=CC(=O)N1CCC[C@@H](n2nc(-c3cn(CCc4ccccc4)nn3)c3c(N)ncnc32)C1 | – |
| > 70% | 65% | C=CC(=O)N1CCC[C@@H](n2nc(-c3cn(-c4ccc(CO)c(F)c4)nn3)c3c(N)ncnc32)C1 | – |
| > 70% | – | C=CC(=O)Nc1cc(C(=O)NCc2cn(-c3ccc(F)c(Cl)c3)nn2)cc(-c2n[nH]c3ccccc23)c1 | – |
| > 70% | 65% | C=CC(=O)N1CCC[C@@H](n2nc(-c3cn(C[C@H](O)c4ccc(Br)cc4)nn3)c3c(N)ncnc32)C1 | – |
| > 70% | 65% | C=CC(=O)N1CCC[C@@H](n2nc(-c3cn(-c4ccc(OC)cc4)nn3)c3c(N)ncnc32)C1 | – |
| > 70% | 65% | C=CC(=O)N1CCC[C@@H](n2nc(-c3cn(-c4ccc(Br)cc4)nn3)c3c(N)ncnc32)C1 | – |
| > 70% | – | C=CC(=O)Nc1cc(C(=O)NCc2cn([C@@H]3CCCC[C@H]3OC)nn2)cc(-c2n[nH]c3ccccc23)c1 (racemic) | – |
| > 70% | 65% | C#Cc1nn([C@@H]2CCCN(C(=O)C=C)C2)c2ncnc(N)c12 | – |
| – | 65% | C=CC(=O)N1CCC[C@@H](n2nc(-c3cn(CC(F)(F)c4ccccc4)nn3)c3c(N)ncnc32)C1 | – |
| > 70% | 65% | C=CC(=O)N1CCC[C@@H](n2nc(-c3cn(-c4ccc(C(=O)OC)cc4)nn3)c3c(N)ncnc32)C1 | – |
| > 70% | 65% | C=CC(=O)N1CCC[C@@H](n2nc(-c3cn(-c4ccc(Cl)cc4O)nn3)c3c(N)ncnc32)C1 | – |
| > 70% | 65% | C=CC(=O)N1CCC[C@@H](n2nc(-c3cn(-c4cc(Br)ccc4O)nn3)c3c(N)ncnc32)C1 | EC50 [7]: > 0.9 µM |
